As a reminder, the IC50 is the concentration needed to halve the response being measured.

“And” between values parts separate entries of the source, which are not always exact repeats. Identical values can stand only once. Like-named read-outs stand apart in the source and are kept apart here.

The text below walks through data of paper PMC6953265 (Molecular imaging and biology, 2019).

In data set [1] the target is T1, TSPO (Rattus norvegicus, UniProt P16257). The conditions noted are these: earlier study; cited from earlier work.
Data set [2] concerns the target T1, TSPO. Type of data set: binding. The settings on record: C6 glioma cell lysate; for IC50: read-out: TSPO binding affinity (IC50), competition with [^3H]PK 11195 (0.6 nM), 2 h at 25 °C. In short, it runs like this:
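C6 cells PBS-washed, then freeze-thawed three times in lysis buffer (5.0 mM HEPES, mannitol, sucrose, benzamidine, MgCl2, pH 7.4); lysate 0.5 mg/ml. Lysate incubated with [3H]PK 11195 (final 0.6 nM) and test compound (10−5 to 10−14 M), 2 h, 25 °C. Rapid filtration onto polyethylenimine-presoaked filters, scintillation counting. IC50 fitted in triplicate; fold values are IC50 ratios.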

In data set [3] the target is T1, TSPO. As to the kind of experiment: Compartmental modeling of dynamic PET data. Type of data set: in vivo. The conditions noted are these: for VT ratio between tumor and normal brain: from VT values of Table 1; for K1/k2 / VT / k3/k4 (BPND): mean ± SEM, n = 7.
Data set [4] has as its target T1, TSPO. The conditions noted are these: mean ± SEM, n = 5, cited from earlier work.
For a further data set, the system named is C6 glioma. As to the kind of experiment: In vivo uptake of [^18F]VUIIS1018A, 60-min dynamic PET in C6 glioma-bearing rats. Also on record: species or system rat. In short, it runs like this: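 Male Wistar rats, 1.0 × 10^5 C6 glioma cells implanted stereotactically in right hemisphere 2 weeks before imaging; tumours confirmed by T2-weighted MRI at 4.7T. Venous and arterial catheters placed. 18F-labelled tracer 1.1 ± 0.3 mCi given via jugular catheter in microPET; 60-min listmode dynamic scan (32 frames), CT attenuation correction, 2D OSEM reconstruction. Tumour and contralateral brain VOIs gave time-activity curves.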

Data set [5] has as its target T1, TSPO. Format: in vivo. The conditions noted are these: blocking with [^19F]VUIIS1018A 10 mg/kg 5 min before tracer. In short, it runs like this: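 C6 glioma-bearing male Wistar rats, catheterised venous and arterial. Unlabelled (19F) analogue of tracer, 10 mg/kg, given 5 min before 18F tracer (1.1 ± 0.3 mCi, jugular catheter), then 60-min dynamic microPET with CT attenuation correction. Time-activity curves from tumour and contralateral brain VOIs. BPND maps by SRTM2, normal cerebrum as reference tissue. n = 3.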

Turning to `CCc1cc(CC)n2nc(-c3ccc(OCCF)cc3)c(CC(=O)N(CC)CC)c2n1` [VUIIS1008, 2-(5,7-diethyl-2-(4-(2-fluoroethoxy)phenyl)pyrazolo[1,5-a]pyrimidin-3-yl)-N,N-diethylacetamide], the “fold enhancement in binding affinity compared to DPA-714” value on TSPO [1] is 36 fold.

Regarding `CCCCc1cc(C)n2nc(-c3ccc(OCCF)cc3)c(CC(=O)N(CC)CC)c2n1` [VUIIS1018B], on TSPO [2] (ratio of IC50 values), the “fold lower binding affinity than VUIIS1018A” value was 6000 fold. Further, the IC50 at TSPO [2] worked out at 100 nM.

For `CCc1cc(CC)n2nc(-c3ccc(OCC[18F])cc3)c(CC(=O)N(CC)CC)c2n1` [[^18F]VUIIS1008, 2-(5,7-Diethyl-2-(4-(2-[^18?F]fluoroethoxy)phenyl)pyrazolo[1,5-a]pyrimidin-3-yl)-N,N-diethylacetamide], the “VT ratio between tumor and normal brain” value at TSPO [3] turned out to be 6.0. Further, at TSPO [4] (Brain), the K1/k2 is listed as 0.855 ± 0.325, the VT was 4.210 ± 1.612 and the “k3/k4 (BPND)” value was 4.435 ± 1.387. The “k3/k4 (BPND)” value on TSPO [4] (Brain, listed as [^18 F]VUIIS1008) is on record as 4.43. Moreover, at TSPO [4] (Tumor), the K1/k2 is listed as 1.902 ± 0.816; the VT is on record as 25.224 ± 10.035; the “k3/k4 (BPND)” value was 12.63 and 12.634 ± 1.406.

For the molecule `CCCCc1cc(C)nc2c(CC(=O)N(CC)CC)c(-c3ccc(OCCF)cc3)nn12` [VUIIS1018A], on TSPO [2] (ratio of IC50 values), the “fold enhancement in binding affinity compared with DPA-714” value (shortened to “fold enhancement … with DPA-714”) is around 700 fold and the “fold enhancement in binding affinity compared with VUIIS1008” value was 20 fold. Besides, on TSPO [2], the IC50 came out at 0.0162 nM.

As to `CCCCc1cc(C)nc2c(CC(=O)N(CC)CC)c(-c3ccc(OCC[18F])cc3)nn12` [[^18F]VUIIS1018A, 2-(7-Butyl-2-(4-(2-[^18F]Fluoroethoxy)phenyl)-5-Methylpyrazolo[1,5-a] Pyrimidin-3-yl)-N,N-Diethylacetamide], in the data set on C6 glioma, the “accumulation in C6 gliomas” value was “robust accumulation” and the “accumulation in normal brain” value was “negligible accumulation”. Moreover, on TSPO [5], the “circulating plasma radioactivity compared with the unblocked scenario” value is listed as “significantly elevated” and the “effect of blocking dose on accumulation in the normal brain” value is given as “insignificant effect”. In addition, the “overall reduction in tumor PET signal” value at TSPO [5] (mean ± SD, n = 3) came to 48.3 ± 2.8%. On TSPO [3] (Brain), the K1/k2 is listed as 0.311 ± 0.036; the VT worked out at 1.214 ± 0.190; the “k3/k4 (BPND)” value was 2.91 and 2.913 ± 0.456. Also, on TSPO [3] (Tumor), the K1/k2 is listed as 0.532 ± 0.130; the VT came out at 11.036 ± 3.731; the “k3/k4 (BPND)” value was 23.10 and 23.097 ± 4.757. Also, the “VT ratio between tumor and normal brain” value on TSPO [3] worked out at 9.1. Moreover, the “fold higher k3/k4 in tumor compared with healthy brain” value at TSPO [3] (from k3/k4 values of Table 1) is listed as 8 fold. Moreover, at TSPO [2] (ratio of IC50 values), the “fold enhancement … with DPA-714” value is “approximately 700 fold”. The “fold enhancement … with DPA-714” value at TSPO [2] (ratio of IC50 values, listed as [^18 F]VUIIS1018A) is given as 700 fold.
